Where two headings read alike, the source gives them in different places.
How the values were obtained:
L1210 cells [1] = test: L1210 cell growth inhibition; type: cell-based, Murine
Method in brief: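 L1210 cells were kept in logarithmic-phase suspension in RPMI-1640 with 10% fetal bovine serum, 2% HEPES-MOPS buffer, 1 mM L-glutamine and 1 mM aminoguanidine at 37 °C under 5% CO₂. Cultures at 0.5–1.0 × 10⁵ cells/mL were treated, reseeded and incubated, then counted. IC50 is the concentration that reduces growth to 50% of control after the set exposure.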

L1210 cells [2] = conditions: cultured L1210 cells; cited from earlier work
[3] = Mus musculus, L1210, 48 h, read-out: IC50 (µM) 48 h
[4] = Mus musculus, L1210, 96 h, read-out: IC50 (µM) 96 h
[5] = read-out: IC50 (µM) 48 h, L1210 cells, 48 h exposure
[6] = read-out: IC50 (µM) 96 h, L1210 cells, 96 h exposure

Row | IC50 (L1210 cells [1]; [3]) [µM] | IC50 (L1210 cells [1]; [4]) [µM] | IC50 (L1210 cells [1]; [5]) [µM] | IC50 (L1210 cells [1]; [6]) [µM] | Structure (SMILES) | intracellular concentration of compound (L1210 cells [2])
1 | 19 | 20 |  |  | C[C@]1(C(=O)O)CSC(c2ccc(O)cc2O)=N1 [(S)-4′-(HO)-DADFT (6), (S)-2-(2,4-dihydroxyphenyl)-4,5-dihydro-4-methyl-4-thiazolecarboxylic acid] | 
2 |  |  | 20 | 2 | CCNCCCNCCCNCCCNCC [DENSPM (1), reference compound] | 
3 | 46 | 55 |  |  | Cc1c(O)c(=O)ccn1C [L1 (2), 1,2-dimethyl-3-hydroxypyridin-4-one, reference compound] | ~ 1 µM
4 | 0.2 | 0.2 |  |  | Cc1c(O)c(=O)ccn1CCCNCCCCNCCCN [L1-SPM-conjugate (3), 1-(12-amino-4,9-diazadodecyl)-2-methyl-3-hydroxy-4(1H)-pyridinone] | 390 µM
5 | 40 | 40 |  |  | C[C@]1(C(=O)O)CSC(c2ccc(OCCCCNCCCNCCCN)cc2O)=N1 [NSPD-(S)-4′-(HO)-DADFT (4), (S)-4,5-dihydro-2-[2-hydroxy-4-(12-amino-5,9-diazadodecyloxy)phenyl]-4-methyl-4-thiazolecarboxylic acid] | 
6 |  |  | 1.8 | 2.1 | CCOC(=O)[C@@]1(C)CSC(c2ccc(OC(=O)c3ccc(CNCCCNCCCN)cc3)cc2O)=N1 [NSPDBn-(S)-4′-(HO)-DADFT-EE (7), ethyl (S)-4,5-dihydro-2-[2-hydroxy-4-[4-(9-amino-2,6-diazanonyl)benzoyloxy]]-4-methyl-4-thiazolecarboxylate] | 

From paper PMC3195516 (Synthesis, 2010)
